A word on the IC50: it is the midpoint of a concentration-inhibition curve.

One series addresses CYP2D6 (Homo sapiens, UniProt P10635). In words: Inhibition of CYP2D6 in human liver microsomes assessed as enzyme remaining activity at 10 uM using bufuralol as substrate incubated for 20 mins in presence of NADPH by LC-MS/MS analysis relative to control. The series is classed as ADME. The settings on record: probe bufuralol, read-out: Activity. The essentials: (§1)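 CYP1A2, 2C9, 2C19, 2D6 and 3A4 activities measured with each compound at 10 µM; result given as % of control activity.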
In general terms: Liver microsomes are a subcellular fraction often used to study metabolism.

A short description of series [1]: Stability in human plasma assessed as parent compound remaining at 10 uM after 30 mins by UPLC-MS analysis. The series is classed as ADME, cell-free. Particulars: read-out: Stabilty. The essentials: (§2)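 Compounds at 10 µM incubated in human or rat plasma; % remaining after 30 min reported.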
Series [2] addresses Voltage-gated inwardly rectifying potassium channel KCNH2 (Homo sapiens, UniProt Q12809). In words: Binding affinity to human ERG.
A short description of series [3]: Metabolic stability in mouse liver microsomes assessed as parent compound remaining at 1 uM incubated for 30 mins in presence of NADPH by LC-MS/MS analysis. It counts as ADME, Microsome. Particulars: read-out: Stabilty. The essentials:
(§3)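 Single-point metabolic stability in mouse, rat, dog and human liver microsomes. Compound at 1.0 µM incubated with 1.0 mg/mL protein at 37 °C for 30 min; % parent remaining reported.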

Series [4] in a line: Metabolic stability in rat liver microsomes assessed as parent compound remaining at 1 uM incubated for 30 mins in presence of NADPH by LC-MS/MS analysis. The settings on record: read-out: Stabilty. The series is classed as ADME, Microsome. A digest of the protocol: as §3
Series [5] concerns the target T1, Prostaglandin E synthase (Homo sapiens, UniProt O14684).
T1 sequence (O14684 whole entry): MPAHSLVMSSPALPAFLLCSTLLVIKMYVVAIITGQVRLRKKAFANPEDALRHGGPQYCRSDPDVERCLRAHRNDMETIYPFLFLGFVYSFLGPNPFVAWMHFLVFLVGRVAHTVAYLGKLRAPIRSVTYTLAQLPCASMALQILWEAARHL
In words: Inhibition of mPGES-1 in human A549 cells assessed as reduction in IL-1beta stimulated PGE2 production incubated for 24 hrs by EIA. It counts as cell-based.

Another series deals with CYP2C19 (Homo sapiens, UniProt P33261). In words: Inhibition of CYP2C19 in human liver microsomes assessed as enzyme remaining activity at 10 uM using mephenytoin as substrate incubated for 20 mins in presence of NADPH by LC-MS/MS analysis relative to control. The series is classed as ADME. The settings on record: probe mephenytoin, read-out: Activity. The essentials: as §1
Sequence of CYP2C19 (P33261 whole entry): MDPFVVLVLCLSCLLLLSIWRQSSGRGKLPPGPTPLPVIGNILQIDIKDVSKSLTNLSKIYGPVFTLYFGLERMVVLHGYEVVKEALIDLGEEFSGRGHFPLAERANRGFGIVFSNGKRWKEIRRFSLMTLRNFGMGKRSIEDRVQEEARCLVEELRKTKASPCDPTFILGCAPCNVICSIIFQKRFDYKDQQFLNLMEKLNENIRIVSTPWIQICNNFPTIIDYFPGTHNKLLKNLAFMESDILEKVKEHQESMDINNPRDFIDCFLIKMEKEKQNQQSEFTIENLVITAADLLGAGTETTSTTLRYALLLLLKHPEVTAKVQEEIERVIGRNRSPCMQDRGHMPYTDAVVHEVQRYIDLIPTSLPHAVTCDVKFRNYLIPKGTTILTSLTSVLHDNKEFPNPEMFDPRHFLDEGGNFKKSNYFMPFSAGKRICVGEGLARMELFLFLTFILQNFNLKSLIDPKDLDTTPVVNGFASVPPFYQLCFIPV

The target of series [6] is T1, Prostaglandin E synthase. The series can be described thus: Inhibition of mPGES-1 activity in IL-1beta stimulated human A549 cells microsomes assessed as reduction in PGE2 production preincubated for 15 mins followed by PGH2 addition and measured after 1 mins by EIA. Set-up: species or system Microsome. A digest of the protocol: (§4)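 Cell-free mPGES-1 assay using microsomal preparation from IL-1β-stimulated A549 cells. Preincubated with compounds or DMSO vehicle for 15 min on ice, then reacted 1 min with substrate. PGE2 production measured by EIA kit. Remaining activity expressed as % of control, mean ± SDs (n = 3).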

The nature of series [7]: Stability in rat plasma assessed as parent compound remaining at 10 uM after 30 mins by UPLC-MS analysis. The series is classed as ADME, cell-free. Particulars: read-out: Stabilty. A digest of the protocol:
as §2

A further series concerns A549. In words: Cytotoxicity against human A549 cells assessed as cell viability incubated for 24 hrs in presence of IL-1beta by MTT assay. The settings on record: a549, 24 h. The series is classed as cell-based. The essentials:
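A549 cells exposed to compounds at 1 µM with interleukin-1β (1 ng/mL) for 24 h; viability read by MTT assay.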
Background: Tetrazolium dyes change colour on reduction, which living cells bring about.

In a further series the target is CYP3A4 (Homo sapiens, UniProt P08684). In words: Inhibition of CYP3A4 in human liver microsomes assessed as enzyme remaining activity at 10 uM using testosterone as substrate incubated for 20 mins in presence of NADPH by LC-MS/MS analysis relative to control. The series is classed as ADME. Particulars: probe testosterone, read-out: Activity. The essentials: as §1
Sequence of CYP3A4 (P08684 whole entry): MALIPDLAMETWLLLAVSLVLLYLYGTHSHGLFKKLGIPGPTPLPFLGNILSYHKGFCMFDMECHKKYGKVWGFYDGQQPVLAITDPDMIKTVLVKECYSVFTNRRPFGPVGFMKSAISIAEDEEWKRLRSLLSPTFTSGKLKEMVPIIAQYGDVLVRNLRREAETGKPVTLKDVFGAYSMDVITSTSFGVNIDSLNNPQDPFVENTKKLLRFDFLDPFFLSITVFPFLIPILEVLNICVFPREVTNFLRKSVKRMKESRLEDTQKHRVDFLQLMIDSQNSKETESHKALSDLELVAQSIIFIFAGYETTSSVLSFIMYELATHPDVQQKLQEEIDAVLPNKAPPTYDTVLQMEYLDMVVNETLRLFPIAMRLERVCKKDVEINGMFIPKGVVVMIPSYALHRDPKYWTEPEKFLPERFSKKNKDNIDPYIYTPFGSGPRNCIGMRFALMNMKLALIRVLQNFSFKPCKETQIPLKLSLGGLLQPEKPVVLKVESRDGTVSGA

Series [8] addresses T2, Prostaglandin E synthase (Mus musculus, UniProt Q9JM51).
T2 sequence (Q9JM51 whole entry): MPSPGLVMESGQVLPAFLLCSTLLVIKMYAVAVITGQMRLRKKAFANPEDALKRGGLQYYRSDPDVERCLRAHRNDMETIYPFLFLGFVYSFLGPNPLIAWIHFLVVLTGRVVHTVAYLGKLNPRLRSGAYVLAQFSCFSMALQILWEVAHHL
In words: Inhibition of mPGES-1 in mouse RAW264.7 cells assessed as reduction in LPS-stimulated PGE2 production. The series is classed as cell-based.

For another series, the target named is T3, CYP1A2 (Homo sapiens, UniProt P05177).
T3 sequence (P05177 whole entry): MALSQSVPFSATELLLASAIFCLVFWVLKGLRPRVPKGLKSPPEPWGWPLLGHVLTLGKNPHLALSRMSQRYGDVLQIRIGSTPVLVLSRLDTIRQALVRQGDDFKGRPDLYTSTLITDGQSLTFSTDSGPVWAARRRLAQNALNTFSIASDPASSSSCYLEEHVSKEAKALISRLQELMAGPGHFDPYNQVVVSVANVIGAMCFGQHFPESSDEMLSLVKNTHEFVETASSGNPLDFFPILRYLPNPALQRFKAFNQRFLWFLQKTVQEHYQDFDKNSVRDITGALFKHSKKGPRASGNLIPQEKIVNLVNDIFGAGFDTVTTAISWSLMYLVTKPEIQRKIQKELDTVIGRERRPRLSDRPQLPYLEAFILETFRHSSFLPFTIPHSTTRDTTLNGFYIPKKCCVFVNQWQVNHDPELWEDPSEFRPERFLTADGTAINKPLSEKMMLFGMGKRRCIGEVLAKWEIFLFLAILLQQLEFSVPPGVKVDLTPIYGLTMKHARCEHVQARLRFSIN
In words: Inhibition of CYP1A2 in human liver microsomes assessed as enzyme remaining activity at 10 uM using phenacetin as substrate incubated for 20 mins in presence of NADPH by LC-MS/MS analysis relative to control. The series is classed as ADME. Particulars: probe phenacetin, read-out: Activity. The essentials: as §1

The nature of series [9]: Metabolic stability in dog liver microsomes assessed as parent compound remaining at 1 uM incubated for 30 mins in presence of NADPH by LC-MS/MS analysis. The series is classed as ADME, Canis lupus familiaris, Microsome. The settings on record: read-out: Stabilty. The essentials: as §3
Series [10] is described as follows: Metabolic stability in human liver microsomes assessed as parent compound remaining at 1 uM incubated for 30 mins in presence of NADPH by LC-MS/MS analysis. Particulars: read-out: Stabilty. It counts as ADME, Microsome. The essentials: as §3
The next series concerns the target CYP2C9 (Homo sapiens, UniProt P11712). The series can be described thus: Inhibition of CYP2C9 in human liver microsomes assessed as enzyme remaining activity at 10 uM using diclofenac as substrate incubated for 20 mins in presence of NADPH by LC-MS/MS analysis relative to control. The series is classed as ADME. Particulars: probe diclofenac, read-out: Activity. The essentials: as §1

Series [11] has as its target T4, Prostaglandin E synthase (Homo sapiens) (UniProt O14684).
T4 sequence (whole entry): T1 sequence (O14684 whole entry)
In words: Potency index, ratio of MK886 IC50 to test compound IC50 for inhibition of mPGES-1 in human A549 cells microsomes. Particulars: Microsome.

The nature of series [12]: Selectivity index, ratio of IC50 for inhibition of mPGES-1 in human A549 cells assessed as reduction in IL-1beta stimulated PGI2 production to IC50 for inhibition of mPGES-1 in human A549 cells assessed as reduction in IL-1 beta stimulated PGE2 production.
In series [13] the target is T1, Prostaglandin E synthase. In words: Inhibition of mPGES-1 activity in IL-1beta stimulated human A549 cells by cell-free assay. A digest of the protocol:
as §4

Sequence of CYP2C9 (P11712 whole entry): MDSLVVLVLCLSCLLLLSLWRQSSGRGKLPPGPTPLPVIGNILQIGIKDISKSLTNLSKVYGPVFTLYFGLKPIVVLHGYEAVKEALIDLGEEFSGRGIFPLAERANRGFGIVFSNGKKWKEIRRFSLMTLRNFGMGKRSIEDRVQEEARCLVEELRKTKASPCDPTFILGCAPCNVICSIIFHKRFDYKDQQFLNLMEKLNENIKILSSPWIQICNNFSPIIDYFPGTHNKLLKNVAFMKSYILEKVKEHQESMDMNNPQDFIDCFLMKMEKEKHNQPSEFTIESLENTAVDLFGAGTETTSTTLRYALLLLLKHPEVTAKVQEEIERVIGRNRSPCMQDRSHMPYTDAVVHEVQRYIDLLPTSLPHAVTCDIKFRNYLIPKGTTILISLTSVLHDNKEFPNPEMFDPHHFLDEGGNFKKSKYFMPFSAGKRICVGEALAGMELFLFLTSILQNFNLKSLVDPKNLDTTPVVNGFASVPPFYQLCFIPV
Sequence of Voltage-gated inwardly rectifying potassium channel KCNH2 (Q12809 whole entry): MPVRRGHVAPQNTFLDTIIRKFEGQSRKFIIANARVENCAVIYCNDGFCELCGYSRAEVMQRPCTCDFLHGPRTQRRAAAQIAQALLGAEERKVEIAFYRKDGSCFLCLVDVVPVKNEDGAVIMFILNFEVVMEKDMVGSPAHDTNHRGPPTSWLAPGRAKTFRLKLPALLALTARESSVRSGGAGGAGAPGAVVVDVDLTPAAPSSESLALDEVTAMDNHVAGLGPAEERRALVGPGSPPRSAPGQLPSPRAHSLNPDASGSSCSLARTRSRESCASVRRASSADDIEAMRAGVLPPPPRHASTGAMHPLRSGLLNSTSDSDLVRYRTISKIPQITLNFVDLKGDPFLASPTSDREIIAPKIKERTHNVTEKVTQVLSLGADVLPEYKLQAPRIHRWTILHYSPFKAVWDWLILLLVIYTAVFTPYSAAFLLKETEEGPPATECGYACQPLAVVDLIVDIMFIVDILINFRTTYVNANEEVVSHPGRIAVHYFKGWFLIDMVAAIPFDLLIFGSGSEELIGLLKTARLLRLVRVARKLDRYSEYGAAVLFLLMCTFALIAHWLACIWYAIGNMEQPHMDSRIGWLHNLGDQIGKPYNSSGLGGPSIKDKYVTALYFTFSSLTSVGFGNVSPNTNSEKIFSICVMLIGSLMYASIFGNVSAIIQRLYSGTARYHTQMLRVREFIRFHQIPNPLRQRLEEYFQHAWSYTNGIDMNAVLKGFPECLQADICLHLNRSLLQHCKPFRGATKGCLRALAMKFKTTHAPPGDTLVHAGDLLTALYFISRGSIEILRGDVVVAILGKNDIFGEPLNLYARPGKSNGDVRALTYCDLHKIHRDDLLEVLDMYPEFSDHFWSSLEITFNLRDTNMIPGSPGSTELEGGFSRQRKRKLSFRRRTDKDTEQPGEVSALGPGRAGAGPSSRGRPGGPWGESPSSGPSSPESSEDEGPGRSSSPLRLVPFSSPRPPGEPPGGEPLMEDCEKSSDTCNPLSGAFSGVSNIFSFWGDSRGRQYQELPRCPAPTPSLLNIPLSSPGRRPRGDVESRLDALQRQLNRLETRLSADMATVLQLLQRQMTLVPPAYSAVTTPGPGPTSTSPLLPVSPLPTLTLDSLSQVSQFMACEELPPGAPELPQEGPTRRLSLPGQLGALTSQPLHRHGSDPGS
Sequence of CYP2D6 (P10635 whole entry): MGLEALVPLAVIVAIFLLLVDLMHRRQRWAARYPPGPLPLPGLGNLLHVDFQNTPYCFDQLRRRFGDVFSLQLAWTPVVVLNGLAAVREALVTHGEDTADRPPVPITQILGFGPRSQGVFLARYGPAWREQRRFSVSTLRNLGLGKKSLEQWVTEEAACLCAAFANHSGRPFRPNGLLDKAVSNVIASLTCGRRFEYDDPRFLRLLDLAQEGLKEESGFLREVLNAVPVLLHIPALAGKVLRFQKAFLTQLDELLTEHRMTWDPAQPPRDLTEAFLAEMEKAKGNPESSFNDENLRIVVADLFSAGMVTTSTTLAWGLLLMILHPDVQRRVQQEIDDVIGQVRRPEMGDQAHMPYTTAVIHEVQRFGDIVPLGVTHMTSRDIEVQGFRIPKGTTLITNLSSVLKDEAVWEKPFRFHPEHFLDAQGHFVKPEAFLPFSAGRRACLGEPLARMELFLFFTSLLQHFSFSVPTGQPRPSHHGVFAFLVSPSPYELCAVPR

Regarding `O=C(Oc1ccc(OCc2ccccc2)cc1)N(Nc1ccccc1)S(=O)(=O)c1ccc(Cl)cc1`, the activity at 20 min, 10 µM on CYP2D6 turned out to be 57.1%; at CYP2C19, 77.9%; on CYP3A4, 73.6%; on CYP1A2, 75.7%; on CYP2C9, 88.4%. Besides, the remaining at 0.5 h, 10 µM in series [1] and in series [7] was under 1% in each case. The IC50 in series [2] turned out to be 9.6 µM; on Prostaglandin E synthase [5] it was 0.19 µM; on Prostaglandin E synthase [6], 0.61 µM; at Prostaglandin E synthase [8], 0.06 µM. Besides, the remaining at 0.5 h, 1 µM is 42.2% in series [3], 16.3% in series [4], 48.5% in [9] and 66.6% in [10]. In addition, the Activity in the series with A549 was over 1 µM.

Consider `O=C(Nc1ccc(OCCCCc2ccccc2)cc1)N(Cc1ccccc1)S(=O)(=O)c1ccc(Cl)cc1`, for which the activity at 20 min, 10 µM on CYP2D6 amounted to 98.8%; at CYP2C19, 8.7%; on CYP3A4 it was 92.5%; on CYP1A2, 69.4%; at CYP2C9 it was 99.9%. Besides, the remaining at 0.5 h, 10 µM in series [1] came to 45%; in series [7], 1.3%. Besides, the figures for the IC50 (in series [2]; at Prostaglandin E synthase [5]; at Prostaglandin E synthase [6]) were over 10 µM, 0.24 µM and 0.49 µM, respectively. The remaining at 0.5 h, 1 µM in [3] was 79%; in [4] it was 74.5%; in series [9] it was 86.4%; in series [10] it was over 100%. Also, the Activity in the series on A549 was over 1 µM. For the same compound, the values for the Ratio IC50 in series [11] and in series [12] were 8 and 4, respectively.

Take `O=C(Oc1ccc(OCc2ccccc2)cc1)N(Cc1ccccc1)S(=O)(=O)c1ccc(Cl)cc1`: the activity at 20 min, 10 µM is over 100% at CYP2D6; 56.9% at CYP2C19; over 100% at CYP3A4; 99.4% on CYP1A2; 97% at CYP2C9. Moreover, the remaining at 0.5 h, 10 µM in [1] was over 100%; in [7] it was 2.1%. For the same compound, the IC50 in series [2] worked out at 5.2 µM; at Prostaglandin E synthase [5], 0.16 µM; against Prostaglandin E synthase [13] it was 7.37 µM; on Prostaglandin E synthase [8], 0.34 µM. Moreover, the remaining at 0.5 h, 1 µM in series [3] amounted to 53.4%; in [4], 44.1%; in series [9], 37.7%; in series [10], 44.9%. In addition, in the series with A549, the Activity is over 1 µM. Also, the “Ratio IC50” value in [12] is reported as 8.

In the case of `O=C(Oc1ccc(OCc2ccccc2)cc1)N(Nc1cccc(Cl)c1)S(=O)(=O)c1ccc(Cl)cc1`, the IC50 is 0.15 µM at Prostaglandin E synthase [5] and over 30 µM at Prostaglandin E synthase [6]. For the same compound, the Activity in the series with A549 is over 1 µM.

For `CC(C)c1ccc2c(c1)c(SC(C)(C)C)c(CC(C)(C)C(=O)O)n2Cc1ccc(Cl)cc1`, in the series with A549, the Activity is over 1 µM.

Turning to `O=C(Nc1ccc(OCc2ccccc2)cc1)N(Cc1ccccc1)S(=O)(=O)c1ccc(Cl)cc1`, the results for the IC50 at Prostaglandin E synthase [5] and at Prostaglandin E synthase [6] were 0.61 µM and over 30 µM, respectively. For the same compound, in the series on A549, the Activity is over 1 µM.

For the origin of these results see ChEMBL document CHEMBL4814034, “Discovery of N-amido-phenylsulfonamide derivatives as novel microsomal prostaglandin E2 synthase-1 (mPGES-1) inhibitors” (Bioorg Med Chem Lett, 2021).
